# Calls of active or inactive are those of the source. No cut-off for these calls is given here. Starred links: 1 amine or outer side, 2 acyl side, 3 side chain; linkers in the order of their positions; H or OH if unused. Positions of bridges follow the written chain, without caps; N, C: chain ends. Non-standard residues stand in square brackets, D forms with d. Residues, ends and D or L forms follow the SMILES beside them. *: point of attachment. pTerphenylCO(4''-OnC5H11) = CCCCCOc1ccc(-c2ccc(-c3ccc(C(=O)*)cc3)cc2)cc1; hTyr = N[C@@H](CCc1ccc(O)cc1)C(=O)O; Ethylenediamine = C(CN[*:2])N[*:1]; Palmitoyl = CCCCCCCCCCCCCCCC(=O)*; Hyp = O=C(O)[C@@H]1C[C@@H](O)CN1; AllylGly = C=CC[C@H](N)C(=O)O; Orn = NCCC[C@H](N)C(=O)O; NHNH2 = NN*
# What was measured:
# Candida albicans [1] = assay: Antifungal activity against Candida albicans CBS 9975 after 24 hrs by broth microdilution method; type: functional; conditions: for MIC: CBS 9975, 24 h
# In short: (§1)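 Broth microdilution in YPD (1% yeast extract, 2% peptone, 1% dextrose). Compounds dissolved in water or 10% DMSO at 1 mg/mL, diluted fivefold in YPD, then serially twofold. CBS yeast isolates were grown on YPD agar for 24 h at 30 °C, then in YPD broth with shaking for 24 h. Inoculum was ~1.5 × 10³ cells/ml. Incubation at 30 °C. MIC read visually at 24 h as the lowest concentration giving full growth inhibition.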
# Candida tropicalis = assay: Antifungal activity against Candida tropicalis after 24 hrs by broth microdilution method; type: functional, organism-based; in short: as §1
# Candida albicans [2] = assay: Antifungal activity against Candida albicans after 24 hrs by broth microdilution method; type: functional, organism-based; in short: as §1
# Candida dubliniensis = assay: Antifungal activity against Candida dubliniensis after 24 hrs by broth microdilution method; type: functional, organism-based; in short: as §1
# Candida parapsilosis = assay: Antifungal activity against Candida parapsilosis after 24 hrs by broth microdilution method; type: functional, organism-based; in short: as §1
# Pichia kudriavzevii = assay: Antifungal activity against Candida krusei after 24 hrs by broth microdilution method; type: functional, organism-based; in short: as §1
# Nakaseomyces glabratus = assay: Antifungal activity against Candida glabrata after 24 hrs by broth microdilution method; type: functional, organism-based; in short: as §1
# Candida albicans [3] = assay: Antifungal activity against Candida albicans CBS 9975 assessed as enlarged round cells with large vacuoles after 24 hrs by broth microdilution method; type: functional, organism-based
# Candida albicans [4] = assay: Antifungal activity against Candida albicans CBS 9975 assessed as agglutinated enlarged round cells after 24 hrs by broth microdilution method; type: functional, organism-based
# Candida albicans [5] = assay: Antifungal activity against Candida albicans CBS 9975 assessed as reduction in budding cells after 24 hrs by broth microdilution method; type: functional, organism-based
# Candida albicans [6] = assay: Antifungal activity against Candida albicans CBS 9975 assessed as enlarged round cells with distorted cytoplasm after 24 hrs by broth microdilution method; type: functional, organism-based
structure (smiles),measurement,setting,value
CC[C@H](C)C[C@H](C)CCCCCCCCC(=O)N[C@H]1C[C@@H](O)[C@@H](NCCN)NC(=O)[C@@H]2[C@@H](O)CCN2C(=O)[C@H]([C@H](O)CCN)NC(=O)[C@H]([C@H](O)[C@@H](O)c2ccc(O)cc2)NC(=O)[C@@H]2C[C@@H](O)CN2C(=O)[C@H]([C@@H](C)O)NC1=O [CASPOFUNGIN],MIC,Candida albicans [1],0.025 µg/mL
CCCCCCCCCCCCCCCC(=O)N[C@H]1CCCC[C@@H](C(N)=O)NC(=O)[C@@H]2C[C@@H](O)CN2C(=O)[C@H](CCCN)NC(=O)[C@H](CCc2ccc(O)cc2)NC(=O)[C@@H]2C[C@@H](O)CN2C(=O)[C@H]([C@@H](C)O)NC1=O,MIC,Candida albicans [1],> 100 µg/mL
CCCCCOc1ccc(-c2ccc(-c3ccc(C(=O)N[C@H]4CCCNC(=O)[C@@H]5C[C@@H](O)CN5C(=O)[C@H](CCCN)NC(=O)[C@H](CCc5ccc(O)cc5)NC(=O)[C@@H]5C[C@@H](O)CN5C(=O)[C@H]([C@@H](C)O)NC4=O)cc3)cc2)cc1 ({pTerphenylCO(4''-OnC5H11)}-[Orn]T[Hyp][hTyr][Orn][Hyp]; lactam 1-C),MIC,Candida albicans [1],0.14 µg/mL
same,Activity,Candida tropicalis,Active
same,Activity,Candida albicans [2],Active
same,Activity,Candida dubliniensis,Active
same,Activity,Candida parapsilosis,Active
same,Activity,Pichia kudriavzevii,Active
same,Activity,Nakaseomyces glabratus,Active
CCCCCCCCCCCCCCCC(=O)N[C@H]1C/C=C\C[C@@H](C(N)=O)NC(=O)[C@@H]2C[C@@H](O)CN2C(=O)[C@H](CCCN)NC(=O)[C@H](CCc2ccc(O)cc2)NC(=O)[C@@H]2C[C@@H](O)CN2C(=O)[C@H]([C@@H](C)O)NC1=O (Palmitoyl-[AllylGly]T[Hyp][hTyr][Orn][Hyp][AllylGly]-NH2; staple (Z) 1-7),MIC,Candida albicans [1],> 100 µg/mL
CCCCCCCCCCCCCCCC(=O)N[C@H]1CCCNC(=O)[C@@H]2C[C@@H](O)CN2C(=O)[C@H](CCCN)NC(=O)[C@H](CCc2ccc(O)cc2)NC(=O)[C@@H]2C[C@@H](O)CN2C(=O)[C@H]([C@@H](C)O)NC1=O (Palmitoyl-[Orn]T[Hyp][hTyr][Orn][Hyp]; lactam 1-C),MIC,Candida albicans [1],4.38 µg/mL
same,Activity,Candida tropicalis,Active
same,Activity,Candida albicans [2],Active
same,Activity,Candida dubliniensis,Active
same,Activity,Candida parapsilosis,Active
same,Activity,Pichia kudriavzevii,Active
same,Activity,Nakaseomyces glabratus,Active
CCCCCOc1ccc(-c2ccc(-c3ccc(C(=O)N[C@H]4C/C=C\C[C@@H](C(=O)NCCN)NC(=O)[C@@H]5C[C@@H](O)CN5C(=O)[C@H](CCCN)NC(=O)[C@H](CCc5ccc(O)cc5)NC(=O)[C@@H]5C[C@@H](O)CN5C(=O)[C@H]([C@@H](C)O)NC4=O)cc3)cc2)cc1 ({pTerphenylCO(4''-OnC5H11)}-[AllylGly]T[Hyp][hTyr][Orn][Hyp][AllylGly]-Ethylenediamine; staple (Z) 1-7),Activity,Candida albicans [1],Dose-dependent effect
same,MIC,Candida albicans [1],> 100 µg/mL
CCCCCOc1ccc(-c2ccc(-c3ccc(C(=O)N[C@H]4C/C=C\C[C@@H](C(=O)O)NC(=O)[C@@H]5C[C@@H](O)CN5C(=O)[C@H](CCCN)NC(=O)[C@H](CCc5ccc(O)cc5)NC(=O)[C@@H]5C[C@@H](O)CN5C(=O)[C@H]([C@@H](C)O)NC4=O)cc3)cc2)cc1 ({pTerphenylCO(4''-OnC5H11)}-[AllylGly]T[Hyp][hTyr][Orn][Hyp][AllylGly]-OH; staple (Z) 1-7),Activity,Candida albicans [1],Dose-dependent effect
same,MIC,Candida albicans [1],> 100 µg/mL
same,Activity,Candida albicans [3],Active
same,Activity,Candida albicans [4],Active
same,Activity,Candida albicans [5],Active
same,Activity,Candida albicans [6],Active
CCCCCOc1ccc(-c2ccc(-c3ccc(C(=O)N[C@H]4C/C=C\C[C@@H](C(=O)NN)NC(=O)[C@@H]5C[C@@H](O)CN5C(=O)[C@H](CCCN)NC(=O)[C@H](CCc5ccc(O)cc5)NC(=O)[C@@H]5C[C@@H](O)CN5C(=O)[C@H]([C@@H](C)O)NC4=O)cc3)cc2)cc1 ({pTerphenylCO(4''-OnC5H11)}-[AllylGly]T[Hyp][hTyr][Orn][Hyp][AllylGly]-NHNH2; staple (Z) 1-7),Activity,Candida albicans [1],Dose-dependent effect
same,MIC,Candida albicans [1],> 100 µg/mL
CCCCCOc1ccc(-c2ccc(-c3ccc(C(=O)N[C@H]4CCCCNC(=O)[C@@H]5C[C@@H](O)CN5C(=O)[C@H](CCCN)NC(=O)[C@H](CCc5ccc(O)cc5)NC(=O)[C@@H]5C[C@@H](O)CN5C(=O)[C@H]([C@@H](C)O)NC4=O)cc3)cc2)cc1 ({pTerphenylCO(4''-OnC5H11)}-KT[Hyp][hTyr][Orn][Hyp]; lactam 1-C),MIC,Candida albicans [1],> 100 µg/mL
same,Activity,Candida tropicalis,Active
same,Activity,Candida albicans [2],Active
same,Activity,Candida dubliniensis,Active
same,Activity,Candida parapsilosis,Active
same,Activity,Pichia kudriavzevii,Active
same,Activity,Nakaseomyces glabratus,Active
CCCCCCCCCCCCCCCC(=O)N[C@H]1CCCNC(=O)[C@@H]2C[C@@H](O)CN2C(=O)[C@H]([C@@H](C)O)NC(=O)[C@H](CCc2ccc(O)cc2)NC(=O)[C@@H]2C[C@@H](O)CN2C(=O)[C@H]([C@@H](C)O)NC1=O (Palmitoyl-[Orn]T[Hyp][hTyr]T[Hyp]; lactam 1-C),MIC,Candida albicans [1],25 µg/mL
same,Activity,Candida tropicalis,Active
same,Activity,Candida albicans [2],Active
same,Activity,Candida dubliniensis,Active
same,Activity,Candida parapsilosis,Active
same,Activity,Pichia kudriavzevii,Active
same,Activity,Nakaseomyces glabratus,Active
CCCCCOc1ccc(-c2ccc(-c3ccc(C(=O)N[C@H]4CCCNC(=O)[C@@H]5C[C@@H](O)CN5C(=O)[C@H]([C@@H](C)O)NC(=O)[C@H](CCc5ccc(O)cc5)NC(=O)[C@@H]5C[C@@H](O)CN5C(=O)[C@H]([C@@H](C)O)NC4=O)cc3)cc2)cc1 ({pTerphenylCO(4''-OnC5H11)}-[Orn]T[Hyp][hTyr]T[Hyp]; lactam 1-C),MIC,Candida albicans [1],0.47 µg/mL
same,Activity,Candida tropicalis,Active
same,Activity,Candida albicans [2],Active
same,Activity,Candida dubliniensis,Active
same,Activity,Candida parapsilosis,Active
same,Activity,Pichia kudriavzevii,Active
same,Activity,Nakaseomyces glabratus,Active
CCCCCCCCCCCCCCCC(=O)N[C@H]1CCCC[C@@H](C(=O)O)NC(=O)[C@@H]2C[C@@H](O)CN2C(=O)[C@H](CCCN)NC(=O)[C@H](CCc2ccc(O)cc2)NC(=O)[C@@H]2C[C@@H](O)CN2C(=O)[C@H]([C@@H](C)O)NC1=O,MIC,Candida albicans [1],> 100 µg/mL
CCCCCCCCCCCCCCCC(=O)N[C@H]1CSSC[C@@H](C(N)=O)NC(=O)[C@@H]2C[C@@H](O)CN2C(=O)[C@H](CCCN)NC(=O)[C@H](CCc2ccc(O)cc2)NC(=O)[C@@H]2C[C@@H](O)CN2C(=O)[C@H]([C@@H](C)O)NC1=O (Palmitoyl-CT[Hyp][hTyr][Orn][Hyp]C-NH2; disulfide 1-7),MIC,Candida albicans [1],> 100 µg/mL
CCCCCOc1ccc(-c2ccc(-c3ccc(C(=O)N[C@H]4CCCC[C@@H](C(=O)O)NC(=O)[C@@H]5C[C@@H](O)CN5C(=O)[C@H](CCCN)NC(=O)[C@H](CCc5ccc(O)cc5)NC(=O)[C@@H]5C[C@@H](O)CN5C(=O)[C@H]([C@@H](C)O)NC4=O)cc3)cc2)cc1,MIC,Candida albicans [1],> 100 µg/mL
CCCCCCCCCCCCCCCC(=O)N[C@H]1C/C=C\C[C@@H](C(=O)O)NC(=O)[C@@H]2C[C@@H](O)CN2C(=O)[C@H](CCCN)NC(=O)[C@H](CCc2ccc(O)cc2)NC(=O)[C@@H]2C[C@@H](O)CN2C(=O)[C@H]([C@@H](C)O)NC1=O (Palmitoyl-[AllylGly]T[Hyp][hTyr][Orn][Hyp][AllylGly]-OH; staple (Z) 1-7),MIC,Candida albicans [1],> 100 µg/mL
CCCCCOc1ccc(-c2ccc(-c3ccc(C(=O)N[C@H]4C/C=C\C[C@@H](CO)NC(=O)[C@@H]5C[C@@H](O)CN5C(=O)[C@H](CCCN)NC(=O)[C@H](CCc5ccc(O)cc5)NC(=O)[C@@H]5C[C@@H](O)CN5C(=O)[C@H]([C@@H](C)O)NC4=O)cc3)cc2)cc1,Activity,Candida albicans [1],Dose-dependent effect
same,MIC,Candida albicans [1],> 100 µg/mL
CCCCCOc1ccc(-c2ccc(-c3ccc(C(=O)N[C@H]4C/C=C\C[C@@H](C(=O)OC)NC(=O)[C@@H]5C[C@@H](O)CN5C(=O)[C@H](CCCN)NC(=O)[C@H](CCc5ccc(O)cc5)NC(=O)[C@@H]5C[C@@H](O)CN5C(=O)[C@H]([C@@H](C)O)NC4=O)cc3)cc2)cc1 ({pTerphenylCO(4''-OnC5H11)}-[AllylGly]T[Hyp][hTyr][Orn][Hyp][AllylGly]-OMe; staple (Z) 1-7),MIC,Candida albicans [1],> 100 µg/mL

# Reference: ChEMBL document CHEMBL1914435, “Synthesis and evaluation of novel macrocyclic antifungal peptides” (2011)
